Measured values from ChEMBL document CHEMBL1152442, “Discovery of a new template for anticancer agents: 2'-deoxy-2'-fluoro-4'-selenoarabinofuranosyl-cytosine (2'-F-4'-seleno-ara-C)” (J Med Chem, 2009).

Columns and labels:
Type in all cases: functional, cell-based
[1] = test system: SNU-638; assay: Cytotoxicity against human SNU638 cells by sulforhodamine B method
How it was run: (§1)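 Human tumour lines tested: colon HCT116, lung A549, stomach SNU638, breast T47D, prostate PC-3 and leukaemia K562. Growth was read out by sulforhodamine B protein staining.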

[2] = test system: PC-3; assay: Cytotoxicity against human PC3 cells by sulforhodamine B method; how it was run: as §1
[3] = test system: A549; assay: Cytotoxicity against human A549 cells by sulforhodamine B method; how it was run: as §1
[4] = test system: K562; assay: Cytotoxicity against human K562 cells by sulforhodamine B method; how it was run: as §1
[5] = test system: T47D; assay: Cytotoxicity against human T47D cells by sulforhodamine B method; how it was run: as §1
[6] = test system: HCT-116; assay: Cytotoxicity against human HCT116 cells by sulforhodamine B method; how it was run: as §1

| SMILES | IC50 [1] [nM] | IC50 [2] [nM] | IC50 [3] [nM] | IC50 [4] [nM] | IC50 [5] [nM] | IC50 [6] [nM] |
| --- | --- | --- | --- | --- | --- | --- |
| O=c1ccn([C@@H]2[Se][C@H](CO)[C@@H](O)[C@@H]2O)c(=O)[nH]1 | > 100000 | > 100000 | > 100000 | > 100000 | > 100000 | > 100000 |
| Nc1ccn([C@@H]2[Se][C@H](CO)[C@@H](O)[C@@H]2O)c(=O)n1 | 4720 |  | 8830 | 86600 |  | 7130 |
| O=c1ccn([C@@H]2[Se][C@H](CO)[C@@H](O)[C@@H]2F)c(=O)[nH]1 | > 100000 | > 100000 | > 100000 | > 100000 | > 100000 | > 100000 |
| Nc1ccn([C@@H]2[Se][C@H](CO)[C@@H](O)[C@@H]2F)c(=O)n1 | 140 | 580 | 470 | 630 | 790 | 1100 |
| Nc1ccn([C@@H]2O[C@H](CO)[C@@H](O)[C@@H]2O)c(=O)n1 [CYTARABINE] | 150 | 55900 | 1900 | 50 | 2700 | 5300 |
| Nc1ccn([C@@H]2O[C@H](CO)[C@@H](O)C2(F)F)c(=O)n1 [GEMCITABINE] |  | 40 | 90 |  |  | 5 |
